From paper PMC3612139 (Bioorganic chemistry, 2013) come the findings set out here.

Molecules are shown by their SMILES.

The subject of this test is HL-60 promyelocytes. Description: HL-60 differentiation. It is filed as cell-based. Particulars: Homo sapiens, HL-60, read-out: HL-60 differentiation EC50. In short, it runs like this: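 Differentiation of HL-60 promyelocytes to monocytes, scored as the percentage of cells reducing nitro blue tetrazolium. EC50 taken from dose–response curves as the concentration giving 50% maturation. Ratio is the average of test compound EC50 over 1α,25-(OH)2D3 EC50. Run in duplicate on at least two occasions.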

On to `C=C1/C(=C\C=C2/CCC[C@]3(C)[C@@H]([C@H](C)CCCC(C)(C)O)CC[C@@H]23)C[C@@H](O)C[C@@H]1O` [Compound 1, 1α,25-Dihydroxyvitamin D3], for which the EC50 (commonly the concentration that produces a half-maximal response) came out at 2 nM.
